# Results from ChEMBL document CHEMBL4732107, “Synthesis and anticancer activity evaluation of naphthalene-substituted triazole spirodienones” (Eur J Med Chem, 2021).
# Activity calls are given as the source filed them. No cut-off for these calls is given here.
# Key:
# A549 = assay: Antiproliferative activity against human A549 cells assessed as reduction in cell viability measured after 5 days by beckman coulter counting method; assay type: functional, cell-based; settings: A549, 120 h
# In short: (§1)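 Cells kept in DMEM with 10% FBS, 4 mM glutamine, 1 mM sodium pyruvate, penicillin/streptomycin and amphotericin, at 37 °C in 5% CO2. Seeded at 20,000 per well, then exposed to 5 concentrations for 5 days, with DMSO as vehicle. Viable cells counted on a cell viability analyzer. Viability expressed as treated/vehicle count, and IC50 taken from dose-response curves.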
# HeLa = assay: Antiproliferative activity against human HeLa cells assessed as reduction in cell viability measured after 5 days by beckman coulter counting method; assay type: functional, cell-based; settings: 120 h
# MDA-MB-231 [1] = assay: Antiproliferative activity against human MDA-MB-231 cells assessed as reduction in cell viability measured after 5 days by beckman coulter counting method; assay type: functional, cell-based; settings: MDA-MB-231, 120 h
# 4T1 [2] = assay: Antitumor activity against mouse 4T1 cells implanted in mouse assessed as reduction in tumor weight at 1 mg/kg, ip administered daily for 12 days; assay type: functional, organism-based; settings: time 12.0 day
# In short: (§2)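 Mice bearing orthotopic 4T1 tumors were randomized into 4 groups (n = 6) once tumors reached about 100 mm2. Groups received vehicle, test compound at 1 or 2 mg/kg, or doxorubicin at 1 mg/kg, given i.p. every day. Body weight and tumor volume were recorded daily. Tumors were excised and weighed at the end, and inhibition was calculated against the saline control.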
# 4T1 [3] = assay: Antitumor activity against mouse 4T1 cells implanted in mouse assessed as tumor growth inhibition at 1 mg/kg, ip administered daily for 12 days relative to control; assay type: functional; settings: 4T1, ip, 288 h, time 12 day, read-out: TGI; in short: as §2
# [4] = Toxicity in mouse implanted with mouse 4T1 cells assessed as change in body weight at 1 mg/kg, ip administered daily for 12 days measured daily during compound dosing; assay type: organism-based; settings: in vivo, 288 h, time 12 day; in short: as §2
# MCF7 = assay: Antiproliferative activity against human MCF7 cells assessed as reduction in cell viability measured after 5 days by beckman coulter counting method; assay type: functional, cell-based; settings: MCF7, 120 h; in short: as §1
# MDA-MB-231 [5] = assay: Cell cycle arrest in human MDA-MB-231 cells assessed as accumulation at S phase at 1 uM measured after 24 hrs by propidium iodide staining based flow cytometry (reference value: 19.84%); assay type: functional
# MDA-MB-231 [6] = assay: Induction of apoptosis in human MDA-MB-231 cells assessed as viable cells at 1 uM measured after 24 hrs by annexin V-FITC/propidium iodide staining based flow cytometry (reference value: 90.9%); assay type: functional; settings: read-out: Activity
# MDA-MB-231 [7] = assay: Cell cycle arrest in human MDA-MB-231 cells assessed as accumulation at G1 phase at 1 uM measured after 24 hrs by propidium iodide staining based flow cytometry (reference value: 74.39%); assay type: functional
# MDA-MB-231 [8] = assay: Induction of apoptosis in human MDA-MB-231 cells assessed as early apoptotic cells at 1 uM measured after 24 hrs by annexin V-FITC/propidium iodide staining based flow cytometry (reference value: 1.49%); assay type: functional
# MDA-MB-231 [9] = assay: Cell cycle arrest in human MDA-MB-231 cells assessed as accumulation at G2 phase at 1 uM measured after 24 hrs by propidium iodide staining based flow cytometry (reference value: 5.77%); assay type: functional
# In short: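 MDA-MB-231 cells were seeded at 5 × 10^5 cells/mL and treated for 24 h. They were then trypsinized and washed twice in cold PBS. Cells were resuspended in PBS, stained with PI for 15 min at room temperature in the dark, and analyzed by flow cytometry.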
# MDA-MB-231 [10] = assay: Induction of apoptosis in human MDA-MB-231 cells assessed as necrotic cells at 1 uM measured after 24 hrs by annexin V-FITC/propidium iodide staining based flow cytometry (reference value: 4.74%); assay type: functional
# MDA-MB-231 [11] = assay: Induction of apoptosis in human MDA-MB-231 cells assessed as late apoptotic cells at 1 uM measured after 24 hrs by annexin V-FITC/propidium iodide staining based flow cytometry (reference value: 2.84%); assay type: functional
SMILES,IC50 (A549) [µM],IC50 (HeLa) [µM],IC50 (MDA-MB-231 [1]) [µM],also measured
O=C1C=CC2(C=C1)OCC(=O)N2c1nc(-c2ccc3ncccc3c2)nn1-c1ccccc1,0.17,0.11,0.05,–
COc1cccc2c1C(=O)c1c(O)c3c(c(O)c1C2=O)C[C@@](O)(C(=O)CO)C[C@@H]3O[C@H]1C[C@H](N)[C@H](O)[C@H](C)O1 [DOXORUBICIN],–,–,–,Activity (4T1 [2]): Active; inhibition in vivo at 1 mg/kg (4T1 [3]): 45.1%; Activity [4]: Non-Toxic
COc1ccc(-n2nc(-c3ccc4ccccc4c3)nc2N2C(=O)COC23C=CC(=O)C=C3)cc1,0.26,0.2,0.06,–
Cc1ccc(-n2nc(-c3cccc4ccccc34)nc2N2CCOC23C=CC(=O)C=C3)cc1,1.52,0.57,0.26,–
O=C1C=CC2(C=C1)OCC(=O)N2c1nc(-c2ccc3c(c2)OCCO3)nn1-c1ccccc1,0.17,0.07,0.1,–
O=C1C=CC2(C=C1)OCC(=O)N2c1nc(-c2ccc3ccccc3c2)nn1-c1ccccc1,0.14,0.12,0.07,–
COc1ccc(-n2nc(-c3ccc4ccccc4c3)nc2N2C(=O)C(C)OC23C=CC(=O)C=C3)cc1 (stereo not given),0.86,0.14,0.05,–
O=C1C=CC2(C=C1)OCC(=O)N2c1nc(-c2ccc3ccccc3c2)nn1-c1ccc2ccccc2c1,0.25,0.21,0.05,–
O=C1C=CC2(C=C1)OCCN2c1nc(-c2ccc3ccccc3c2)nn1-c1ccccc1,–,0.37,0.23,–
Cc1ccc(-n2nc(-c3cccc4ccccc34)nc2N2C(=O)COC23C=CC(=O)C=C3)cc1,–,0.14,0.04,–
O=C1C=CC2(C=C1)OCC(=O)N2c1nc(-c2cccc(Cl)c2)nn1-c1ccccc1,0.0252,0.0453,0.0008,IC50 (MCF7): 0.00411 µM
Cn1c(CCCC(=O)O)nc2cc(N(CCCl)CCCl)ccc21 [BENDAMUSTINE],–,> 20,13.3,–
COc1ccc(/C=C\c2cc(OC)c(OC)c(OC)c2)cc1O [COMBRETASTATIN A4],–,–,–,Activity (MDA-MB-231 [5]): 27.34%; viability at 1 µM (MDA-MB-231 [6]): 58.6%; Activity (MDA-MB-231 [7]): 54.49%; Activity (MDA-MB-231 [8]): 8.57%; Activity (MDA-MB-231 [9]): 18.16%; Activity (MDA-MB-231 [10]): 12.8%; Activity (MDA-MB-231 [11]): 20%
O=C1C=CC2(C=C1)OCC(=O)N2c1nc(-c2ccc3ccccc3c2Br)nn1-c1ccccc1,0.1,0.29,0.05,–
CC1OC2(C=CC(=O)C=C2)N(c2nc(-c3cccc4ccccc34)nn2-c2ccccc2)C1=O (stereo not given),0.18,0.11,0.1,–

# Further compounds by falling IC50 (HeLa), results first:
IC50 (A549) [µM],IC50 (HeLa) [µM],IC50 (MDA-MB-231 [1]) [µM],SMILES,also measured
0.4,0.72,0.07,O=C1C=CC2(C=C1)OCC(=O)N2c1nc(-c2ccc3ccccc3c2)nn1-c1ccc(Cl)cc1,–
1.21,0.53,0.1,Cc1ccc(-n2nc(-c3ccc4ccccc4c3)nc2N2C(=O)C(C)OC23C=CC(=O)C=C3)cc1 (stereo not given),–
2,0.52,0.16,Cc1ccc(-n2nc(-c3ccc4ccccc4c3)nc2N2CCOC23C=CC(=O)C=C3)cc1,–
0.46,0.39,0.07,O=C1C=CC2(C=C1)OCC(=O)N2c1nc(-c2ccc3ccccc3c2)nn1-c1ccc(C(F)(F)F)cc1,–
–,0.3,0.06,CC1OC2(C=CC(=O)C=C2)N(c2nc(-c3ccc4ccccc4c3)nn2-c2ccc3ccccc3c2)C1=O (stereo not given),–
0.32,0.26,0.13,CC1CN(c2nc(-c3ccc4ccccc4c3)nn2-c2ccccc2)C2(C=CC(=O)C=C2)O1 (stereo not given),–
0.32,0.2,0.08,O=C1C=CC2(C=C1)OCC(=O)N2c1nc(-c2ccc(F)c3ccccc23)nn1-c1ccccc1,–
0.11,0.15,0.03,Cc1ccc(-n2nc(-c3ccc4ccccc4c3)nc2N2C(=O)COC23C=CC(=O)C=C3)cc1,–
0.43,0.15,0.11,O=C1C=CC2(C=C1)OCCN2c1nc(-c2cccc3ccccc23)nn1-c1ccccc1,–
0.18,0.13,0.08,O=C1C=CC2(C=C1)OCC(=O)N2c1nc(-c2ccc3c(c2)Cc2ccccc2-3)nn1-c1ccc(C(F)(F)F)cc1,–
0.31,0.12,0.07,CC1OC2(C=CC(=O)C=C2)N(c2nc(-c3ccc4ccccc4c3)nn2-c2ccccc2)C1=O (stereo not given),–
0.15,0.11,0.07,O=C1C=CC2(C=C1)OCC(=O)N2c1nc(-c2ccc3c(c2)Cc2ccccc2-3)nn1-c1ccccc1,–
0.13,0.1,0.12,Cc1ccccc1-n1nc(-c2cccc3ccccc23)nc1N1C(=O)COC12C=CC(=O)C=C2,–
